# This is a sample that favours compounds with a hit; in the whole collection about 6.8% have one here.
# ALR inh: inhibitors of human ALR sulfhydryl oxidase, primary screen, biochemical, H2O2 detection, HRP-luminol luminescence, single point; FAD-linked sulfhydryl oxidase ALR (Homo sapiens), P55789; purified ALR, DTT oxidation; inhibition, % (no concentration beside the values); 290,000 compounds, 3.8% hits; AID 485317, 2010;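 active means mean replicate inhibition above about 79%, with every replicate also reaching it, limit read from the data; inconclusive means only one of the two criteria met; inactive means mean below limit and not every replicate reaching it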
# Target sequence (P55789 whole entry, looked up): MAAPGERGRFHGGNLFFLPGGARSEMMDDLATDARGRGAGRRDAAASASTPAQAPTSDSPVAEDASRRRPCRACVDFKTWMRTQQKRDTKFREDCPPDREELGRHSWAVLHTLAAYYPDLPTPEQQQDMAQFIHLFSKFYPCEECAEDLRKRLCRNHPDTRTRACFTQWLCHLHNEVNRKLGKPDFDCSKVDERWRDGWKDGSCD
# HSF1 activator: HSF-1 activators, primary screen, NIH3T3-HGL cells, MG132 stress, luminescence, single point. NIH3T3-HGL HSF-1 luciferase reporter, 8 h; 100% = twice DMSO control signal. activation, % at 9 µM. 300,000 compounds, 1.7% hits. AID 504408, 2011;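 active means mean replicate activation of at least 50% with a set share of replicates each reaching 50%; inconclusive means only one of those two conditions met; inactive means mean below 50% and too few replicates reaching it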;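 further: 0% = median of the neutral control wells and 100% = twice that signal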
# AI-2 QS modul: Vibrio harveyi AI-2 quorum sensing modulators, primary screen, JMH597 strain, luminescence/OD600 ratio; Vibrio harveyi JMH597 AI-2 luminescence/OD600 ratio, 9 h; active compounds read low; strain lacks LuxN and CqsS sensors; 0 = neutral-control median; activity change, % at 7.5 µM; 300,000 compounds, 0.4% hits; AID 2094, 2009; in the data active means activity change below about -75%, passing the limit was not always enough; inconclusive means no clear call, values can overlap the other calls;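 further: luminescence divided by OD600 gain over 9 h not by final OD600 alone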
# HSF1 inh: HSF1 inhibitors in luciferase reporter cells, primary screen, cell-based, NIH3T3, luminescence | activity change, negative = inhibition, % at 7.5 µM (by protocol) | NIH3T3-HGL HSE-luciferase, MG132-induced, luminescence 8 h; active compounds read low | 300,000 compounds, 0.77% hits | AID 2098, 2009;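 active means more than half of replicate wells show activity change below -50%, luminescence cut by over half; inconclusive means some wells, but at most half, below -50%; inactive means no replicate well below -50%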;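 further: luciferase reports HSF-1 transcriptional activity via heat shock element; 0% = median of DMSO wells and -100% = zero luminescence signal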
# PHOSPHO1 block: PubChem AID 1565. recombinant PHOSPHO1, absorbance phosphatase assay. inhibition, % at 13.3 µM. 290,000 compounds, 1.1% hits; in the data active means inhibition above about 60%
# Target sequence (Q8TCT1 whole entry, looked up): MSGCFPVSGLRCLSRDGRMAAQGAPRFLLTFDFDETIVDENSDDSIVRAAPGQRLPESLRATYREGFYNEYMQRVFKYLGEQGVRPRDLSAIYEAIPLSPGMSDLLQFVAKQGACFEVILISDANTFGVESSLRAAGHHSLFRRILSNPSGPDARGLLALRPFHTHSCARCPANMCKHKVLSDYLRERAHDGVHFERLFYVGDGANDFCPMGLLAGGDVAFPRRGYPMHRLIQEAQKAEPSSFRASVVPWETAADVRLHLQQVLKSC
# core dimer inh: inhibitors of HCV core protein dimerization, primary screen, biochemical, TR-FRET, high-throughput; TR-FRET GST/Flag-core106 dimerization, 1536-well; inhibition, % at 5 µM; 300,000 compounds, 0.33% hits;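 active means inhibition above the mean of all tested compounds plus 3 SD, set per screening campaign, cut at about 45% in these data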
#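 Assay system: GST-tagged and Flag-tagged HCV core protein residues 1-106 / Times: compound-protein-antibody incubation 4 h at 22.5 °C / Signal: time-resolved FRET, ex 340 nm, em 617 and 671 nm / Evaluation: % inhibition based on acceptor/donor emission ratio / Benchmarks: wells lacking GST-core106 and wells with excess unlabelled core106 / Repeats: singlicate, one well per compound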
# Starred values were filed as active, the others as inactive; ? = inconclusive; nt = not tested or not shown.
SMILES,ALR inh,HSF1 activator,AI-2 QS modul,HSF1 inh,PHOSPHO1 block,core dimer inh
O=c1[nH]c(CSc2nc3ccccc3s2)nc2ccccc12,-128.9,44.9,19.5,38.7,11.1,-0.3
CCc1nnc(NC(=O)c2cc(-c3ccco3)nc3ccccc23)s1,-1.9,0.6,-14.6,-4.2,16.1,73.3*
COc1cccc(C2C(C(=O)Nc3ccccc3)=C(C)N=c3s/c(=C/c4ccc(OCC(=O)O)cc4)c(=O)n32)c1 (stereo not given),96.6*,42.7,17.6,3.9,11.7,6.2
CCOc1ncccc1C(=O)Nc1cc(S(=O)(=O)N2CCCCC2)ccc1C,-3.0,nt,nt,nt,nt,nt
CC(NC(=O)c1ccco1)C(c1cccs1)N1CCN(c2ccc(F)cc2)CC1 (stereo not given),99.1*,0.8,4.9,-1.9,18.1,9.3
O=C(Nc1c(O)c2ccccc2[nH]c1=O)c1ccco1,-3.0,1.2,24.3,1.0,-24.7,-1.0
O=C(O)c1cccc(N/N=C/c2cccs2)c1,nt,-61.6,54.7,-57.8*,20.5,-31.2
Cc1ccc(Nc2cc(C)nn2-c2nc(C)cc(C)n2)cc1,14.0,-23.0,17.2,-1.0,-4.1,-58.0
O=C(c1ccccc1)c1ncc(C(F)(F)F)cc1Cl,-9.5,-35.2,0.5,-20.8,-9.3,-2.8
CCn1c(=O)cc(SCC(=O)N2CCN(c3ccccc3OC)CC2)c2ccccc21,6.1,24.1,18.1,10.7,62.6*,8.1
CC(C)Nc1nc(Cl)nc(N(C#N)CN2C(=O)c3ccccc3S2(=O)=O)n1,31.0,118.2*,5.6,82.9,10.5,-1.7
CCn1c(C)cc(/C=C2\NC(=O)N(Cc3ccccc3)C2=O)c1C,-5.4,-1.5,9.5,1.0,69.6*,-0.8
CCCCn1c(N)c(N(CCOC)C(=O)CN2C(=O)C3CCCCC3C2=O)c(=O)[nH]c1=O (stereo not given),7.6,nt,nt,nt,nt,nt
C=C1C(=O)O[C@@H]2C[C@@H](C)[C@@H]3C=CC(=O)[C@@]3(C)[C@@H](OC(C)=O)[C@H]12,32.9,-87.3,10.0,-85.6*,39.7,-0.4
C=CCN(c1ccccc1Cl)S(=O)(=O)c1cccc(C(=O)NCCc2ccc(OC)cc2)c1,-4.5,27.5,3.9,7.8,-64.2,14.1
Cc1nc2ccccc2c(=O)n1NC(=O)c1cccc(Cl)c1,nt,31.4,8.8,6.0,22.7,4.8
CN(/C(=N\S(=O)(=O)c1ccccc1)c1ccccc1)c1ccc(O)cc1,-11.5,58.6*,23.3,11.8,27.1,12.2
C=CCOc1ccn(C)c(=O)n1,1.7,-63.9,14.1,-54.5*,-10.5,-41.2
Cc1ccc(NC2=CC(=O)C(=O)c3ccccc32)cc1,-35.2,79.8*,12.1,67.7,-3.5,-16.3
CN(C)c1ccc(NC(=O)COC(=O)c2cc(=O)c3ccccc3o2)cc1,99.4*,-11.0,2.6,-9.7,-6.7,-10.7
NC(=O)c1ccsc1NC(=O)COC(=O)Cc1cccc2ccccc12,96.8*,-1.0,4.2,-3.8,-2.0,10.6
Cc1nn(Cc2ccc(C(=O)NN)cc2)c(C)c1Cl,nt,5.7,9.6,-2.4,20.3,-3.8
CC(=O)Nc1ccc(NC(=O)CSc2nnc(C)c(=O)n2N)cc1,97.7*,-2.0,-2.1,-5.1,-7.6,0.2
O=S(=O)(Nc1nnc(C2CC2)s1)c1ccccc1,nt,-9.5,2.1,-2.2,29.2,-0.4
COc1ccc(C(=S)Nc2ccc(C)cc2)cc1,-9.2,63.1*,16.6,29.5,-84.6,-2.9
SMILES,ALR inh,HSF1 activator,AI-2 QS modul,HSF1 inh,PHOSPHO1 block,core dimer inh
CCOC(=O)C1=C(c2ccccc2)NC(N)=NC1c1ccc(OCc2ccc(Cl)cc2)c(OC)c1 (stereo not given),-6.4,71.3*,26.1,37.7,12.9,-4.4
O=C(Nc1ccc2c(c1)CCC2)c1ccccc1Br,1.6,53.8*,14.9,21.9,36.7,2.6
COc1cc(C2CC(=O)N3CN(c4ccccc4C)CSC3=C2C#N)cc(OC)c1OC (stereo not given),-16.2,-10.8,26.4,-8.9,87.5*,14.8
O=C(Nc1ccc2nc(-c3cccnc3)[nH]c2c1)C1CCCCC1,1.9,5.6,19.8,4.1,-13.3,-0.2
COc1cc(/C=C(/C(=O)c2cccs2)c2nc3ccccc3[nH]2)ccc1O,?,82.0*,12.6,60.0,15.0,-0.6
Cc1ccc(C)n1-c1ccc(-c2nnc3n2CCCCC3)s1,nt,-12.1,36.5,-9.1,29.7,12.2
Cc1ccc2nc(/C(C#N)=C\c3cc(O)ccc3[N+](=O)[O-])[nH]c2c1,97.9*,16.8,16.2,5.0,3.5,-1.1
O=C1C(Cl)=C(NCC2CCCO2)C(=O)N1C1CCCCC1 (stereo not given),97.7*,-1.6,23.1,-4.9,-51.7,8.2
Cc1nnc(SCC(=O)NNC(=O)COc2ccc(Cl)cc2)n1C,0.4,29.3,10.5,-0.2,19.0,-3.0
Cc1c(C(=O)c2ccc(Cl)cc2[N+](=O)[O-])c2ccccn2c1CCC#N,95.5*,-8.1,4.8,-9.7,-0.3,-6.8
CC(=O)C1=C(C)N(Cc2ccccc2)C(=O)N[C@H]1c1ccco1,-9.9,0.6,31.9,5.8,17.7,5.0
CCC(CC)C(=O)c1c[nH]c(C(=O)N2CCN(c3ccc(OC)cc3)CC2)c1,9.7,2.8,7.9,2.2,32.6,-0.8
CC(C)[C@H](NC(=O)NCc1ccc(F)cc1)C(=O)O,-4.1,0.1,6.5,-2.3,-4.4,-0.6
CCNC(=S)N1CCC(C(N)=O)CC1,0.1,-9.0,11.7,-4.5,27.3,-1.7
O=C(COc1ncnc2scc(-c3ccc(F)cc3)c12)NCc1ccco1,5.7,11.3,-4.9,-3.3,29.0,17.1
Cc1cc(Br)cc2c1NC(=O)C2(c1c(C)n(C)n(-c2ccccc2)c1=O)c1c(C)n(C)n(-c2ccccc2)c1=O,1.8,37.2,5.1,4.5,-14.1,2.6
CCOC(=O)c1c(C)[nH]c(C(=O)Cn2nnc(-c3ccccc3)n2)c1C,nt,-13.4,21.6,-7.2,25.2,9.0
CCOC(=O)CNc1c(-c2ccc(O)cc2)nc2ccc(Cl)cn12,65.2,72.4*,13.3,61.8,-117.2,0.4
O=C1c2ccc(Oc3ccc([N+](=O)[O-])cc3)cc2C(=O)N1c1ccncc1,-12.7,9.3,5.1,-2.1,2.2,9.5
Cc1ccc(-n2ncc3c2CCCC3NC(=O)CSc2ccccn2)cc1C (stereo not given),-5.2,6.3,5.4,-2.3,38.3,2.2
O=C(Nc1ccc(O)cc1)c1ccc(NC(=O)C2CCCO2)cc1 (stereo not given),99.0*,-5.2,6.8,-3.8,65.8*,nt
CC(C)N(CCCNC(=O)C1CCN(C(=O)c2cc3sccc3n2C)CC1)Cc1ccccc1,10.7,16.6,12.7,-0.6,16.9,-2.3
